Assay results reported in ChEMBL document CHEMBL1129989, “Minor structural differences in Boc-CCK-4 derivatives dictate affinity and selectivity for CCK-A and CCK-B receptors” (J Med Chem, 1997).
*1 amine or outer side, *2 acyl side, *3 side chain or, on linkers, in order; H or OH if unused. Where a SMILES comes first, the peptide text is derived from it. Side-chain parts run from the residue outwards. The star is where a group is joined. NH(4-MeO-phenyl) = COc1ccc(N*)cc1; pNA = O=[N+]([O-])c1ccc(N*)cc1; X2 = O=[N+]([O-])c1cccc(N*)c1; NH(3-MeOPh) = COc1cccc(N*)c1; 3Abz = Nc1cccc(C(=O)O)c1; 4Abz = Nc1ccc(C(=O)O)cc1; X1 = CC(=O)c1ccc(N*)cc1; 2Abz = Nc1ccccc1C(=O)O; Boc = CC(C)(C)OC(=O)*; CO = O=C([*:1])[*:2]

What was measured:
[1] = species on record: Cavia porcellus; assay: Relative affinity for type B (cortex) over type A (pancreatic) cholecystokinin receptors
Method in brief: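 Selectivity ratio is IC50 in cortex divided by IC50 in pancreas. Both IC50s come from displacement of specific [125I]Bolton–Hunter CCK-8 binding, each determination run in duplicate.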

[2] = biological target: Cholecystokinin type B receptor (Cavia porcellus); assay: Displacement of [125I]- BH-CCK-8 from Cholecystokinin type B receptor of guinea pig cortex
[3] = biological target: T1, Cholecystokinin receptor type A (Cavia porcellus, UniProt Q63931); assay: Displacement of [125I]- BH-CCK-8 from Cholecystokinin type A receptor of guinea pig pancreas
T1 sequence (Q63931 whole entry): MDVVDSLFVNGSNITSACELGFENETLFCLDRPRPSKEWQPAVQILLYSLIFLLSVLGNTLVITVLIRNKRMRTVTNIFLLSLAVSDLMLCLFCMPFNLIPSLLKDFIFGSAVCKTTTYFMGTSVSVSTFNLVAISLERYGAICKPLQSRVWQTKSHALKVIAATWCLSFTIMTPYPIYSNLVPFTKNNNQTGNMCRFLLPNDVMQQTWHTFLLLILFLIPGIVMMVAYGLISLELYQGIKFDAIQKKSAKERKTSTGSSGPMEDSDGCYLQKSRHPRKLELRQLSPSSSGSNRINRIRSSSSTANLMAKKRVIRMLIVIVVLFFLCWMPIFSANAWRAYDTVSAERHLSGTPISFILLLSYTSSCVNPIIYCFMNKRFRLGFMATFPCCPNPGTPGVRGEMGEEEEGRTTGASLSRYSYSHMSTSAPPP
Method in brief: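 Competition binding in pancreas and cortex tissue membranes with [125I]Bolton–Hunter CCK-8 as radioligand. […] Values are means ± SE over several determinations, each run in duplicate with <5% sample variability.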

[4] = system: NCI-H345; assay: Concentration that produced 50% of the maximal response in intracellular calcium mobilization in the NCI-H345 cells.; type: functional, cell-based; conditions: Homo sapiens
Method in brief: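 NCI-H345 cells carry the CCK-B/gastrin receptor. Intracellular calcium mobilization was read by indo-1 fluorescence. […] Values are means ± SE of several determinations.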

[5] = species on record: Cavia porcellus; assay: The maximal response elicited by the compound (concentration of 100 uM) relative to the maximal response elicited by CCK-8 (1 uM) in the PI hydrolysis assay; type: functional
[6] = species on record: Cavia porcellus; assay: Concentration that stimulated amylase release in guinea pig pancreatic acini relative to CCK-8; type: functional
[7] = system: NCI-H345; assay: The maximal response elicited by the compound (concentration of 10 uM) relative to the maximal response elicited by CCK-8; type: functional, Homo sapiens
[8] = system: NCI-H345; assay: The maximal response elicited by the compound (concentration of 1 uM) relative to the maximal response elicited by CCK-8; type: functional, Homo sapiens

Compound | C/P [1] | IC50 [2] | IC50 [3] | EC50 [4] | Max response [5] | EC50 [6] | Max response [7] | Max response [8]
COC(=O)c1ccccc1NC(=O)NCCCC[C@H](NC(=O)[C@H](Cc1c[nH]c2ccccc12)NC(=O)OC(C)(C)C)C(=O)N[C@@H](CC(=O)O)C(=O)N[C@@H](Cc1ccccc1)C(N)=O (Boc-WK([CO-2Abz-OMe])DF-NH2) | 91 | 3100 nM | – | – | – | – | – | –
COC(=O)c1cccc(NC(=O)NCCCC[C@H](NC(=O)[C@H](Cc2c[nH]c3ccccc23)NC(=O)OC(C)(C)C)C(=O)N[C@@H](CC(=O)O)C(=O)N[C@@H](Cc2ccccc2)C(N)=O)c1 (Boc-WK([CO-3Abz-OMe])DF-NH2) | 67 | – | 15 nM | – | – | – | – | –
COC(=O)c1ccc(NC(=O)NCCCC[C@H](NC(=O)[C@H](Cc2c[nH]c3ccccc23)NC(=O)OC(C)(C)C)C(=O)N[C@@H](CC(=O)O)C(=O)N[C@@H](Cc2ccccc2)C(N)=O)cc1 (Boc-WK([CO-4Abz-OMe])DF-NH2) | – | – | 71 nM | – | – | – | – | –
COc1cccc(NC(=O)NCCCC[C@H](NC(=O)[C@H](Cc2c[nH]c3ccccc23)NC(=O)OC(C)(C)C)C(=O)N[C@@H](CC(=O)O)C(=O)N[C@@H](Cc2ccccc2)C(N)=O)c1 (Boc-WK([CO-NH(3-MeOPh)])DF-NH2) | 150 | – | 9.4 nM | – | – | – | – | –
COc1ccc(NC(=O)NCCCC[C@H](NC(=O)[C@H](Cc2c[nH]c3ccccc23)NC(=O)OC(C)(C)C)C(=O)N[C@@H](CC(=O)O)C(=O)N[C@@H](Cc2ccccc2)C(N)=O)cc1 (Boc-WK([CO-NH(4-MeO-phenyl)])DF-NH2) | 50 | – | 14 nM | – | – | – | – | –
CC(=O)c1ccc(NC(=O)NCCCC[C@H](NC(=O)[C@H](Cc2c[nH]c3ccccc23)NC(=O)OC(C)(C)C)C(=O)N[C@@H](CC(=O)O)C(=O)N[C@@H](Cc2ccccc2)C(N)=O)cc1 (Boc-WK([CO-X1])DF-NH2) | 0.26 | – | 46 nM | 120 nM | 80% | 85 nM | 91% | –
CC(C)(C)OC(=O)N[C@@H](Cc1c[nH]c2ccccc12)C(=O)N[C@@H](CCCCNC(=O)Nc1cccc([N+](=O)[O-])c1)C(=O)N[C@@H](CC(=O)O)C(=O)N[C@@H](Cc1ccccc1)C(N)=O (Boc-WK([CO-X2])DF-NH2) | 210 | – | 5.8 nM | – | – | – | – | –
CC(C)(C)OC(=O)N[C@@H](Cc1c[nH]c2ccccc12)C(=O)N[C@@H](CCCCNC(=O)Nc1ccc([N+](=O)[O-])cc1)C(=O)N[C@@H](CC(=O)O)C(=O)N[C@@H](Cc1ccccc1)C(N)=O (Boc-WK([CO-pNA])DF-NH2) | 0.75 | – | 41 nM | 47 nM | 74% | 39 nM | – | 94%
